Compounds with a hit are over-represented: about 3.5% of the library has one in this group of screens.
MrgX1 antag = antagonists of human MrgX1 receptor, primary screen, HEK293 cells, Fluo-4 calcium flux. 310,000 tested, 1.3% active. BAM8-22 antagonism; stronger effect = lower value. B-score at 10 µM. Mas-related G-protein coupled receptor member X1 (Homo sapiens), Q96LB2;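 active = calcium-response B-score plate-corrected more than 3 library SD below zero, starting fluorescence within 5 deviations, no agonist response on first addition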;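 also: peak minus trough fluorescence over baseline after final BAM8-22 challenge near maximal dose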
Target sequence (Q96LB2 whole entry, looked up): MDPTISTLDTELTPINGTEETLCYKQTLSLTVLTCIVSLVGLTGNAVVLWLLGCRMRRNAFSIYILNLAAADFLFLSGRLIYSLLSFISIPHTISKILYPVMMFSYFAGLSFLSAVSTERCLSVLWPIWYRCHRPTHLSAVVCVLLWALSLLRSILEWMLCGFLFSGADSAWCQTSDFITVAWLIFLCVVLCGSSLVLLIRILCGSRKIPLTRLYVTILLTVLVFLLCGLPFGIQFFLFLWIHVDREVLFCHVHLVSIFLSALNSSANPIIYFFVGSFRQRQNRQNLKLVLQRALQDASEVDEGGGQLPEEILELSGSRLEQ
MrgX1 PAM = positive allosteric modulators of MrgX1, primary screen, HEK293 cells, Fluo-4 calcium flux. FDSS; stronger effect = higher value. B-score at 10 µM. 310,000 tested, 0.63% active;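 active = plate-corrected calcium response at least 3 library SD above typical, normal starting fluorescence, not activating the receptor alone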;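 also: compound read alongside a low EC10 to EC30 dose of BAM8-22 agonist; peak minus trough fluorescence over baseline measured at the second addition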
RGS4 inh = RGS4 inhibitors, primary screen, cell-based, HEK293 M3R inducible RGS4, calcium flux | Fluo-4 calcium flux; stronger effect = higher value; triggered by carbachol at its EC20 | B-score at 10 µM | 310,000 tested, 0.45% active | AID 463165, 2010;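 active = B-score, a plate-corrected calcium signal, over three deviations above library mean, with baseline fluorescence within five deviations of library mean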;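 also: RGS4 expression induced by doxycycline in cells with stable M3 receptor; B-score is computed from the integrated fluorescence ratio over baseline after carbachol; higher B-score means a larger calcium signal and so more RGS4 inhibition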
Target sequence (P49798 whole entry, looked up): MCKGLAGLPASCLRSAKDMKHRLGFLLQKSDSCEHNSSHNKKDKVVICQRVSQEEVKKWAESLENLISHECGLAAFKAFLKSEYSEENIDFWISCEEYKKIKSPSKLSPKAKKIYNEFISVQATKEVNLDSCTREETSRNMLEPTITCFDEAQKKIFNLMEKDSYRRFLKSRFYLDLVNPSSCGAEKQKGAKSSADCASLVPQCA
MrgX1 agonist = agonists of human MrgX1 receptor, primary screen, HEK293 cells, Fluo-4 calcium flux; Fluo-4 calcium fluorescence, agonist mode; stronger effect = higher value; Mas-related G-protein coupled receptor member X1 (Homo sapiens), Q96LB2; 310,000 tested, 0.44% active; B-score at 10 µM;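 active = calcium response B-score plate-corrected fluorescence ratio at least 3 library SD, with starting fluorescence B-score inside 5 SD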
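Material: HEK293 cells stably expressing human MrgX1 receptor | Quantity: 15,000 cells per well | Times: Cells plated overnight, dye loaded 0.5 h 37 °C, 0.5 h room temperature | Measured by: Kinetic Fluo-4 NW fluorescence of intracellular calcium | Control set: Positive and negative controls per plate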
RGS4 act = RGS4 potentiators or activators, primary screen, cell-based, HEK293 M3R inducible RGS4, calcium flux; carbachol calcium flux Fluo4; stronger effect = lower value; B-score at 10 µM; 310,000 tested, 0.92% active; AID 463111, 2010;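 active = B-score of the integrated calcium signal more than 4 SD below the library mean, with starting fluorescence not abnormally high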;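 also: negative B-score means reduced calcium response which marks RGS4 activation or potentiation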
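test system = HEK293 cells with stable M3R and inducible RGS4 | schedule = recording 10 s baseline at 1 Hz, 100 s post-agonist | technique = Fluo4-AM (2 µM) calcium-flux fluorescence, kinetic read | measure = Agonist-evoked peak-minus-minimum fluorescence over baseline, integrated ratio, B score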
RGS4 block valid = enhanced carbachol calcium response, M3R/RGS4 cells, RGS4 inhibitor project, cell-based, validation screen, HEK293 M3R/RGS4, calcium flux; 1,700 tested, 65% active; carbachol calcium Fluo-4 fluorescence; carbachol added at its EC20; 0 = buffer wells, 100 = carbachol control; calcium response, % at 10 µM; AID 492999, 2010; shares compounds with RGS4 inh;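 active = duplicate-averaged calcium response above the buffer-only control mean plus 5 SD of those controls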;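 also: integrated fluorescence ratio F max minus min over baseline F0; higher response in RGS4-induced cells means RGS4 inhibition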
RGS4 uninduced = carbachol calcium response in non-induced M3R cells, confirmation, counter-screen for RGS4 inhibitor project, cell-based, HEK293 M3R. shares compounds with RGS4 inh. carbachol calcium Fluo-4; submaximal (EC20) carbachol stimulus; buffer wells 0%, carbachol control wells 100%. activity (percent), % at 10 µM. 1,900 tested, 20% active. AID 493000, 2010; call rule not given here;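 also: RGS4 induction absent so cells express M3R without RGS4; higher means more calcium signal and flags a non-specific hit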
RGS4 inh ctr2 = second RGS4 inhibitor counter-screen in uninduced cells lacking carbachol; calcium response (agonist-mode artifact), % at 10 µM; AID 493001; HEK293 M3R/RGS4 non-induced, Fluo-4 calcium, no carbachol; normalised: buffer wells 0%, carbachol wells 100%; shares compounds with RGS4 inh; 1,900 tested, 22% active;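 active = duplicate-averaged calcium rise in uninduced cells above buffer wells' mean plus 5 SD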
* hit, by the source's call.

Cc1cc(N(CCO)CCO)ccc1C(c1ccc(N(CCO)CCO)cc1C)c1ccccc1Cl was read as MrgX1 antag inactive, MrgX1 PAM inactive, RGS4 inh 6*, MrgX1 agonist inactive, RGS4 act inactive, RGS4 block valid 16%*, RGS4 uninduced inactive and RGS4 inh ctr2 25%*.
`CCOc1cc(/C=N/NC(=O)c2cc3c(ccc4ccccc43)o2)ccc1O` gave MrgX1 antag inactive, MrgX1 PAM inactive, RGS4 inh inactive, MrgX1 agonist inactive and RGS4 act inactive.
Screening NC(=O)c1cc2c(s1)-c1cc(Cl)ccc1SC2 returned MrgX1 antag inactive, MrgX1 PAM inactive, RGS4 inh 5.9*, MrgX1 agonist inactive, RGS4 act inactive, RGS4 block valid 18%*, RGS4 uninduced inactive and RGS4 inh ctr2 inactive.
`Cc1ccc(-c2csc(Nc3ccccn3)n2)cc1` gave MrgX1 antag inactive, MrgX1 PAM inactive, RGS4 inh 9.1*, MrgX1 agonist inactive, RGS4 act inactive, RGS4 block valid inactive, RGS4 uninduced inactive and RGS4 inh ctr2 inactive.
For Cc1ccc2cc(CN(C(=O)c3ccco3)c3ccccc3C)c(=O)[nH]c2c1 the results were MrgX1 antag inactive, MrgX1 PAM inactive, RGS4 inh inactive, MrgX1 agonist inactive, RGS4 act inactive, RGS4 block valid inactive, RGS4 uninduced inactive and RGS4 inh ctr2 inactive.
`CC1=NN(Cc2ccccc2)C(=O)C1C(c1ccc(Cl)cc1)C(C#N)C#N` (stereo not given) gave MrgX1 antag inactive, MrgX1 PAM inactive, RGS4 inh inactive, MrgX1 agonist inactive, RGS4 act inactive, RGS4 block valid inactive, RGS4 uninduced inactive and RGS4 inh ctr2 7.0%*.
`NNc1nc(Nc2ccccc2)nc(N2CCCCC2)n1` gave MrgX1 antag inactive, MrgX1 PAM inactive, RGS4 inh inactive, MrgX1 agonist inactive, RGS4 act inactive, RGS4 block valid inactive, RGS4 uninduced inactive and RGS4 inh ctr2 inactive.
`COc1ccc(C)cc1NS(=O)(=O)c1ccc(NC(=O)CN(c2cc([N+](=O)[O-])ccc2C)S(C)(=O)=O)cc1` gave MrgX1 antag inactive, MrgX1 PAM inactive, RGS4 inh inactive, MrgX1 agonist inactive, RGS4 act inactive, RGS4 uninduced inactive and RGS4 inh ctr2 inactive.
For CCc1nnc(NS(=O)(=O)c2ccc(N=Cc3c(C)[nH]n(-c4ccc(Cl)cc4)c3=O)cc2)s1 the results were MrgX1 antag inactive, MrgX1 PAM inactive, RGS4 inh inactive, MrgX1 agonist inactive, RGS4 act inactive, RGS4 uninduced inactive and RGS4 inh ctr2 inactive.
Screening CC(Nc1nc(-c2ccc(F)cc2)cs1)c1nc2cc(Cl)c(N3CCCCC3)cc2n1CCCO (stereo not given) returned MrgX1 antag inactive, MrgX1 PAM inactive, RGS4 inh inactive, MrgX1 agonist inactive and RGS4 act inactive.
`CCCCn1c(SCC(=O)Nc2cc(C)on2)nc2c1c(=O)n(C)c(=O)n2C` gave MrgX1 antag inactive, MrgX1 PAM inactive, RGS4 inh inactive, MrgX1 agonist inactive and RGS4 act inactive.
For O=C(C1=C(O)/C(=C/c2ccc(O)cc2)CCC1)C(F)(F)F the results were MrgX1 antag inactive, MrgX1 PAM inactive, RGS4 inh 5.2*, MrgX1 agonist inactive, RGS4 act inactive, RGS4 block valid inactive, RGS4 uninduced inactive and RGS4 inh ctr2 inactive.
For Cc1cc(C)c(-c2csc(NC(=O)C3=COCCO3)n2)cc1C the results were MrgX1 antag inactive, MrgX1 PAM inactive, RGS4 inh inactive, MrgX1 agonist inactive, RGS4 act inactive, RGS4 uninduced inactive and RGS4 inh ctr2 inactive.
Cc1cc(C)nc(CCNC(=O)c2cc(COc3c(C)cccc3C)on2)n1 was read as MrgX1 antag inactive, MrgX1 PAM inactive, RGS4 inh inactive, MrgX1 agonist inactive and RGS4 act inactive.
`CCOc1ccccc1N1CCN(C(=O)c2c(-c3c(F)cccc3Cl)noc2C)CC1` gave MrgX1 antag inactive, MrgX1 PAM inactive, RGS4 inh inactive, MrgX1 agonist inactive and RGS4 act inactive.
Screening CCOC(=O)c1ccc(N=c2ssnc2Cl)cc1 returned RGS4 inh inactive and RGS4 act inactive.
For CCC1S/C(=N/N=C/c2cccs2)NC1=O (stereo not given) the results were MrgX1 antag inactive, MrgX1 PAM inactive, RGS4 inh inactive, MrgX1 agonist inactive, RGS4 act inactive, RGS4 uninduced inactive and RGS4 inh ctr2 inactive.
COCCOC(=O)/C(=C/c1ccc(OC(=O)c2ccccc2)cc1)C(C)=O was read as MrgX1 antag inactive, MrgX1 PAM inactive, RGS4 inh 15*, MrgX1 agonist 31*, RGS4 act inactive, RGS4 block valid 82%*, RGS4 uninduced inactive and RGS4 inh ctr2 16%*.
Cc1ccc(C)c(S(=O)(=O)N2CCCC2CNC(=O)C(=O)NCc2ccccc2C)c1 (stereo not given) was read as MrgX1 antag inactive, MrgX1 PAM inactive, RGS4 inh inactive, MrgX1 agonist inactive and RGS4 act inactive.
`NNC(=O)c1nc[nH]c1C(=O)Nc1ccccn1` gave MrgX1 antag inactive, MrgX1 PAM inactive, RGS4 inh 15*, MrgX1 agonist inactive, RGS4 act inactive, RGS4 block valid 5.0%*, RGS4 uninduced inactive and RGS4 inh ctr2 inactive.
CCOc1cccc(-c2c(C(=O)N/N=C/c3ccoc3)nnn2-c2nonc2N)c1 was read as MrgX1 antag inactive, MrgX1 PAM inactive, RGS4 inh inactive, MrgX1 agonist inactive, RGS4 act inactive, RGS4 block valid inactive, RGS4 uninduced inactive and RGS4 inh ctr2 inactive.
Screening Nc1c(C(=O)O)cnc2c(-c3ccc(Cl)cc3)cnn12 returned MrgX1 antag inactive, MrgX1 PAM inactive, RGS4 inh 7.7*, MrgX1 agonist inactive, RGS4 act inactive, RGS4 block valid 24%*, RGS4 uninduced 31%* and RGS4 inh ctr2 inactive.

Screening data from PubChem BioAssay.
